Laboratory results from ChEMBL document CHEMBL5674889, “Enhanced JunD/RSK3 signalling due to loss of BRD4/FOXD3/miR-548d-3p axis determines BET inhibition resistance” (2020).
Activity calls are given as the source filed them.

Key:
Type in all cases: functional, cell-based
[1] = tested on: MDA-MB-231; experiment: Antiproliferative activity in human MDA-MB-231 cells assessed as inhibition of cell growth at 1 uM by CCK-8 assay
[2] = tested on: BT-549; experiment: Effect on human JUND-knockdown BT-549 cells assessed as reduction of RSK3 protein expression at 1 uM by Western blot analysis
In short: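 RSK3 and JunD were probed by western blot in JUND-knockdown or JUND-overexpressing stable clones and their controls, all selected with puromycin 1.0 μg/ml. Antibodies used at 1:1000.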

[3] = tested on: MDA-MB-231; experiment: Antiproliferative activity in human RPS6KA2-knockdown MDA-MB-231 cells assessed as cell viability at 1 uM for 48 hrs by CellTiter-Glo luminescent cell viability assay
In short: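 CellTiter-Glo viability: stable overexpressing or shRNA clones (puromycin 1.0 μg/ml selection) seeded 3000 cells/well, adhered overnight, then exposed to 1 μM for 48 h. Luminescence is background-subtracted and normalised to DMSO-treated control. Triplicates, mean ± SD, one-way ANOVA. MDA-MB-231 cells are kept in DMEM and BT549 in RPMI-1640, each with 10% FBS.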

[4] = tested on: MDA-MB-231; experiment: Effect on human RPS6KA2-knockdown MDA-MB-231 cells assessed as inhibition tumor sphere formation at 1 uM by Tumor sphere assay
[5] = tested on: MDA-MB-231; experiment: Antiproliferative activity in human MDA-MB-231 cells assessed as cell growth in the presence of miR-548d-3p at 1 uM by CCK-8 assay
In short: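 BLBC cells transfected with miR-548d-3p mimic or inhibitor, with or without JQ1; growth read by CCK-8 assay relative to DMSO-treated control, seeded at 3000/well. Triplicates, mean ± SD, one-way ANOVA.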

[6] = tested on: HEK-293T; experiment: Effect on human HEK293T cells transfected with BRD4 assessed as decrease in luciferase activity at 1 uM for 6 hrs by Luciferase reporter assay
[7] = tested on: BT-549; experiment: Antiproliferative activity in human FOXD3-knockdown BT-549 cells co-silenced with shRNA of JUND assessed as cell growth at 1 uM by CCK-8 assay
[8] = tested on: MCF7; experiment: Antiproliferative activity in human FOXD3-overexpressing MCF7 cells assessed as cell growth at 1 uM by CCK-8 assay
[9] = tested on: MDA-MB-231; experiment: Antiproliferative activity in human MDA-MB-231 cells assessed as cell growth in the presence of gefitinib at 1 uM by CellTiter-Glo luminescent cell viability assay
In short: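 BLBC cells seeded at 3000/well, adhered overnight, then exposed to JQ1 (1 μM) with or without an EGFR inhibitor (1 μM) for 48 h; control and RPS6KA2-shRNA clones tested. Viability by CellTiter-Glo luminescence, background-subtracted and normalized to DMSO-treated control; triplicates, mean ± SD, one-way ANOVA against JQ1 alone.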

[10] = tested on: MDA-MB-231; experiment: Antiproliferative activity in human RPS6KA2-knockdown MDA-MB-231 cells assessed as inhibited cell growth at 1 uM for 48 hrs by CCK-8 assay

Measured: Activity

Cc1sc2c(c1C)C(c1ccc(Cl)cc1)=N[C@@H](CC(=O)OC(C)(C)C)c1nnc(C)n1-2
active: all assays above
